According to ChEMBL document CHEMBL4706606, “Re-evaluating pretomanid analogues for Chagas disease: Hit-to-lead studies reveal both in vitro and in vivo trypanocidal efficacy” (Eur J Med Chem, 2020):
≈ marks a conversion by molar mass, not a printed value. Calls of active or inactive are those of the source. The calls are words filed in the database; no cut-off is given here.

Assays:
Trypanosoma cruzi [1] = test: Antitrypanosomal activity against Trypanosoma cruzi Tulahuen strain C2C4 amastigotes infected in rat L6 cells assessed as inhibition of parasite growth incubated for 96 hrs by chlorophenol red-fl-D-galactopyranoside based colorimetric analysis; assay type: functional, organism-based; details: for IC50: Tulahuen strain C2C4, L6, 96 h; for IC90: Tulahuen strain C2C4, L6, time 96 hrs
Outline: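 Tulahuen strain TcVI T. cruzi expressing β-galactosidase, grown in L6 rat skeletal myoblast host cells. IC50/IC90 growth inhibition. Each value is the mean of ≥2 independent determinations using fresh sample stock.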

L6 = test: Cytotoxicity against rat L6 cells assessed as reduction in cell viability incubated for 72 hrs by alamar blue assay; assay type: ADME, cell-based; details: L6, 72 h
[2] = Selectivity index, ratio of IC50 for cytotoxicity against rat L6 cells to IC50 for antitrypanosomal activity against Trypanosoma cruzi Tulahuen strain C2C4 amastigotes infected in rat L6 cells
[3] = Kinetic solubility of compound in water sonicated for 15 mins by HPLC analysis
Trypanosoma cruzi [4] = test: Antitrypanosomal activity against Trypanosoma cruzi Y strain amastigotes infected in U2OS cells assessed as inhibition of parasite growth at […] by image-based assay relative to control
[5] = Kinetic solubility of compound in 0.1M HCl at pH 1 sonicated for 15 mins by HPLC analysis; assay type: physicochemical; details: read-out: Kinetic_solubility
Outline: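 Solid mixed with 0.1 M HCl to a nominal 2 mM, sonicated 15 min, centrifuged 6 min. Supernatant diluted 2-fold and analysed by HPLC. Kinetic solubility from peak area against a DMSO standard solution.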

[6] = Half life in human liver microsomes incubated for 60 mins
[7] = Plasma concentration in Swiss mouse at 50 mg/kg, po measured upto 24 hrs by LC-MS/MS analysis
Cytochrome P450 3A4 = Cytochrome P450 3A4 (Homo sapiens, UniProt P08684); test: Inhibition of CYP3A4 in human liver microsome using testosterone as substrate
Sequence of Cytochrome P450 3A4 (P08684 whole entry): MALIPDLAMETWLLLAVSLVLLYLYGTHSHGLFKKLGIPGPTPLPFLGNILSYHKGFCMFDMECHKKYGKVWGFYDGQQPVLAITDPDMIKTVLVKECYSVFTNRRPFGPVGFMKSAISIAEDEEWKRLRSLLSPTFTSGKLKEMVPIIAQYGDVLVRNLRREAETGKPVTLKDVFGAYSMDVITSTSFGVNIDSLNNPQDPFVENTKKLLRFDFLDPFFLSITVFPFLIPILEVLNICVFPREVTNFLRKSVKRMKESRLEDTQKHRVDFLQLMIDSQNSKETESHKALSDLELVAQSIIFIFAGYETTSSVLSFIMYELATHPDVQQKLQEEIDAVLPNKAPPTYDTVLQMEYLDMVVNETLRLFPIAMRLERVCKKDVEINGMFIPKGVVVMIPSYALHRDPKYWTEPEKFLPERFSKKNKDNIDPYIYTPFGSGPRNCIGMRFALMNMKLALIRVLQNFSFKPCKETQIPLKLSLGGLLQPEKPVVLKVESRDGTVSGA

Trypanosoma cruzi [8] = test: Antitrypanosomal activity against Trypanosoma cruzi amastigotes assessed as inhibition of parasite growth at 10 ug/ml relative to control
Trypanosoma cruzi [9] = test: Antitrypanosomal activity against Trypanosoma cruzi Tulahuen strain C2C4 amastigotes infected in […] cells assessed as reduction in parasite growth incubated for 48 hrs by chlorophenol red-fl-D-galactopyranoside based colorimetric analysis; assay type: functional, organism-based; details: for IC50: Tulahuen strain C2C4, NIH3T3, 48 h; for IC90: Tulahuen strain C2C4, NIH3T3, time 48 hrs
[10] = Cytotoxicity against rat 3T3 cells assessed as reduction in cell viability incubated for 72 hrs by alamar blue assay; assay type: ADME, cell-based; details: NIH3T3, 72 h
Trypanosoma cruzi [11] = test: Antitrypanosomal activity against Trypanosoma cruzi Tulahuen strain C2C4 amastigotes infected in […] cells assessed as reduction in parasite growth incubated for 48 hrs by chlorophenol red-fl-D-galactopyranoside based colorimetric analysis relative to control; assay type: functional
[12] = Inhibition of Trypanosoma cruzi Tulahuen C4 strain CYP51 expressed in Escherichia coli by fluorescence based assay
[13] = Selectivity index, ratio of IC50 for cytotoxicity against rat 3T3 cells to IC50 for antitrypanosomal activity against Trypanosoma cruzi Tulahuen strain C2C4 amastigotes infected in rat 3T3 cells; details: 3T3 cells
Trypanosoma cruzi [14] = test: Antitrypanosomal activity against Trypanosoma cruzi Y strain amastigotes infected in U2OS cells assessed as inhibition of parasite growth at 0.37 ug/ml by image-based assay relative to control
Trypanosoma cruzi [15] = test: Antitrypanosomal activity against bloodstream trypomastigotes form of Trypanosoma cruzi CL Brener infected in BALB/c mouse assessed as reduction in parasitemia at 50 mg/kg, po administered 5 days after 114 days post infection followed by cyclophosphamide induced immunosuppression on day 143 post infection and measured for 149 days by bioluminescence analysis; assay type: functional, organism-based; details: time 5.0 day
Outline: (§1)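 Female BALB/c mice, 8 weeks old, ~18 g, 5 per group. Infected i.p. with 10^3 bloodstream trypomastigotes of bioluminescent CL Brener (pTRIX2-RE9h). From day 114 p.i., oral dosing once daily for 5 days: reference drugs at 100 mg/kg in HPMC-SV with 5% DMSO, PEG400 vehicle at 50 mg/kg. Cyclophosphamide 200 mg/kg i.p. on days 135, 139 and 143. Final imaging day 149. Ex vivo organ bioluminescence days 149-151.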

Trypanosoma cruzi [16] = test: Antitrypanosomal activity against bloodstream trypomastigotes form of Trypanosoma cruzi CL Brener infected in BALB/c mouse assessed as reduction of parasite in mouth/nasal region at 50 mg/kg, po qd administered for 5 days starting from day 114 post infection followed by cyclophosphamide induced …; assay type: functional, organism-based; details: time 5.0 day
Trypanosoma cruzi [17] = test: Antitrypanosomal activity against bloodstream trypomastigotes form of Trypanosoma cruzi CL Brener infected in BALB/c mouse assessed as reduction of parasite in small intestine at 50 mg/kg, po qd administered for 5 days starting from day 114 post infection followed by cyclophosphamide induced …; assay type: functional, organism-based; details: time 5.0 day
Trypanosoma cruzi [18] = test: Antitrypanosomal activity against bloodstream trypomastigotes form of Trypanosoma cruzi CL Brener infected in BALB/c mouse assessed as reduction in parasite in caecum at 50 mg/kg, po qd administered for 5 days starting from day 114 post infection followed by cyclophosphamide induced immunosuppression on days 135, 139 and 143 post infection and measured for 149 days by bioluminescence analysis; assay type: functional, organism-based; details: time 5.0 day; outline: as §1
[19] = Thermodynamic solubility of compound in PEG400; assay type: physicochemical
Trypanosoma cruzi [20] = test: (§2) Antitrypanosomal activity against bloodstream trypomastigotes form of Trypanosoma cruzi Tulahuen strain C2C4 infected in Swiss mouse assessed as reduction in parasitemia at 20 mg/kg, po qd administered for 20 days starting from day 8 post infection followed by cyclophosphamide induced immunosuppression on day 10 post infection and measured for 51 days by neubauer haemocytometer based microscopic analysis; assay type: functional, organism-based; details: time 20.0 day
Outline: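 Same infection (female Swiss mice, 5 x 10⁴ trypomastigotes ip) and 20-day oral course from day 8 p.i. After 10 days' rest, mice with very low or undetectable parasitemia got three cycles of cyclophosphamide, 50 mg/kg ip daily for 4 days then 3 days' rest, starting day 37 p.i. Blood parasitemia checked on days 37, 44, 51 and 58 p.i. by haemocytometer, with PCR detection also used.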

Trypanosoma cruzi [21] = test: as §2, with “infection” for “infection followed by cyclophosphamide induced immunosuppression on day 10 post infection”, “28” for “51”; assay type: functional, organism-based; details: time 20.0 day
Outline: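 Female Swiss mice, 5 per group, infected intraperitoneally with 5 x 10⁴ bloodstream trypomastigotes (Tulahuen). Oral dosing once daily for 20 days from day 8 p.i., with the commercial formulation diluted in water for injection. Tail blood (3 μL) taken on days 8 (predose), 9, 12, 14, 16, 19, 21 and 28 p.i., diluted 1:10 in red cell lysis buffer and counted by haemocytometer.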

Trypanosoma cruzi [22] = test: Antitrypanosomal activity against Trypanosoma cruzi Y strain amastigotes infected in U2OS cells assessed as inhibition of parasite growth at 3.3 ug/ml by image-based assay relative to control
Trypanosoma cruzi [23] = test: as §2, with “at 50” for “at 20”, “infection” for “infection followed by cyclophosphamide induced immunosuppression on day 10 post infection”, “for 28” for “for 51”; assay type: functional, organism-based; details: time 20.0 day
Outline: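 Female Swiss mice, 5 per group, infected i.p. with 5 x 10^4 bloodstream trypomastigotes (Tulahuen). Oral dosing once daily for 20 days from day 8 p.i., vehicle HPMC-SV with 5% DMSO. Tail blood, 3 μL diluted 1:10 in RBC lysis, counted by haemocytometer on days 8–28 p.i.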

[24] = Metabolic stability in CD-1 mouse liver microsomes assessed as parent compound remaining incubated for 1 hr; assay type: ADME, Microsome
Outline: (§3)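 Pooled human or CD-1 mouse liver microsomes at 0.4 mg/mL microsomal protein. Percent parent remaining after 1 h incubation.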

[25] = Metabolic stability in human liver microsomes assessed as parent compound remaining incubated for 1 hr; assay type: ADME, Microsome; details: read-out: Stabilty; outline: as §3

Structure (SMILES) | IC50 (Trypanosoma cruzi [1]) | IC90 (Trypanosoma cruzi [1]) | IC50 (L6) | selectivity ratio [2] | solubility kinetic at 0.25 h [3] | IC50 (Trypanosoma cruzi [9]) | IC90 (Trypanosoma cruzi [9]) | IC50 [10] | %max (Trypanosoma cruzi [11]) | IC50 [12] | selectivity ratio [13] | also measured
O=[N+]([O-])c1nc2n(n1)C[C@H](O)CO2 | 1600 nM | 6300 nM | > 100 µM | > 63 | 8750 µg/mL (≈ 47000 µM) |  |  |  |  |  |  | inhibition at […] (Trypanosoma cruzi [4]): 58%
O=[N+]([O-])c1cn2c(n1)OC[C@H](OCc1ccc(-c3ccc(C(F)(F)F)cc3Cl)cn1)C2 | 670 nM | 2900 nM | 50 µM | 75 | 1 µg/mL (≈ 2.2 µM) |  |  |  |  |  |  | solubility kinetic at 0.25 h [5]: 299 µg/mL (≈ 657 µM)
O=[N+]([O-])c1cn2c(n1)OC[C@@H](OCc1ccc(-c3ccc(C(F)(F)F)cc3Cl)cc1)C2 | 3700 nM | 8000 nM | 34 µM | 9.2 | 0.48 µg/mL (≈ 1.06 µM) |  |  |  |  |  |  | half-life at 1 h [6]: > 250 min; concentration at 24 h [7]: 9.1 µM; IC50 (Cytochrome P450 3A4): > 20 µM; inhibition at 10 µg/mL (Trypanosoma cruzi [8]): 94%
O=[N+]([O-])c1cn2c(n1)OCC(COc1ccc(-c3ccc(F)cc3)cn1)C2 (stereo not given) | 22 nM | 190 nM | > 100 µM | > 4540 | 1.1 µg/mL (≈ 2.97 µM) |  |  |  |  |  |  | inhibition at […] (Trypanosoma cruzi [4]): 29%
O=[N+]([O-])c1cn2c(n1)OC[C@@H](OCC#Cc1ccc(-c3ccc(OC(F)(F)F)cc3)cn1)C2 | 320 nM | 990 nM | > 100 µM | > 313 | 0.49 µg/mL (≈ 1.06 µM) | 730 nM | 1000 nM | > 37 µM | 99% | > 10 µM | > 51 | half-life at 1 h [6]: > 250 min; inhibition at 0.37 µg/mL (Trypanosoma cruzi [14]): 44%
O=[N+]([O-])c1cn2c(n1)OC[C@H](Oc1ccc(OC(F)(F)F)cc1)C2 | 400 nM | 1000 nM | > 100 µM | > 250 |  | 1200 nM | 1700 nM | > 73 µM | 99% | > 10 µM | > 61 | concentration at 24 h [7]: 11 µM; Activity (Trypanosoma cruzi [15]): Active; Activity (Trypanosoma cruzi [16]): Active; Activity (Trypanosoma cruzi [17]): Active; Activity (Trypanosoma cruzi [18]): Active; solubility thermodynamic [19]: 21 mg/mL (≈ 60800 µM)
CC[C@@H]([C@H](C)O)n1ncn(-c2ccc(N3CCN(c4ccc(OC[C@@H]5CO[C@@](Cn6cncn6)(c6ccc(F)cc6F)C5)cc4)CC3)cc2)c1=O [POSACONAZOLE] |  |  |  |  |  | 1.2 nM | 4.9 nM | > 1 µM | 85% | 0.052 µM | > 833 | Activity (Trypanosoma cruzi [20]): Active; Activity (Trypanosoma cruzi [21]): Active
CC1(COCc2ccc(OCc3ccccc3)cc2)Cn2cc([N+](=O)[O-])nc2S1(=O)=O (stereo not given) | 83 nM | 240 nM | > 100 µM | > 1200 | < 0.1 µg/mL |  |  |  |  |  |  | half-life at 1 h [6]: 25 min; inhibition at 3.3 µg/mL (Trypanosoma cruzi [22]): 59%
O=[N+]([O-])c1cn2c(n1)OC[C@@H](OCC#Cc1ccc(-c3ccc(C(F)(F)F)cc3)cn1)C2 | 230 nM | 590 nM | > 100 µM | > 435 | 0.33 µg/mL (≈ 0.743 µM) | 510 nM | 1700 nM | > 37 µM | 97% | > 10 µM | > 73 | inhibition at […] (Trypanosoma cruzi [4]): 48%
CC1(COc2ccc(-c3ccc(F)cc3)cn2)CCn2cc([N+](=O)[O-])nc2O1 (stereo not given) |  |  |  |  |  |  |  |  |  |  |  | inhibition at 3.3 µg/mL (Trypanosoma cruzi [22]): 50%
CC1(COc2ccc(OC(F)(F)F)cc2)CCn2cc([N+](=O)[O-])nc2O1 (stereo not given) | 450 nM | 930 nM |  |  |  |  | 1000 nM |  | 100% |  |  | Activity (Trypanosoma cruzi [23]): Active; inhibition at 3.3 µg/mL (Trypanosoma cruzi [22]): 52%
O=[N+]([O-])c1cn2c(n1)OC[C@H](OCC#Cc1ccc(-c3ccc(C(F)(F)F)cc3)cn1)C2 |  |  |  |  | 0.68 µg/mL (≈ 1.53 µM) | 270 nM | 1700 nM | > 37 µM | 95% | > 10 µM | > 137 | solubility kinetic at 0.25 h [5]: 7.6 µg/mL (≈ 17.1 µM); remaining at 1 h [24]: 76%; remaining at 1 h [25]: 58%
O=[N+]([O-])c1cn2c(n1)OC[C@H](OCC#Cc1ccc(-c3ccc(OC(F)(F)F)cc3)cn1)C2 |  |  |  |  | < 0.1 µg/mL | 670 nM | 2200 nM | > 37 µM | 94% | > 10 µM | > 55 | solubility kinetic at 0.25 h [5]: 3 µg/mL (≈ 6.52 µM); remaining at 1 h [24]: 74%; remaining at 1 h [25]: 68%
